Measured values from ChEMBL document CHEMBL5724801, “EUbOPEN Chemogenomics Library - Multiplex” (2024).
Values joined by “and” are separate entries in the source; they are usually repeats but may differ in a detail not shown here. Identical values can stand only once.

Tested on: Fibroblast
Assay: Multiplex assay against human fibroblast
Format: toxicity, cell-based
How it was run: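 Hoechst33342, BioTracker Green Microtubule Cytoskeleton Dye, MitoTracker Red and Annexin V Alexa Fluor 680 were added to live cells at seeding, and imaging on a CQ1 microscope at 37°C and 5% CO2 followed compound addition. Gating by CellPathfinder machine learning separated cells into Hoechst high-intensity objects or normal cells, then normal cells into healthy, pyknosed or fragmented nuclei, then pyknosed cells into mitotic or apoptotic. Per cents of healthy-nucleus cells are reported for the tubulin, mitochondrial-mass and membrane-permeability phenotypes.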

[1] = 12 h, 1 µM, compound concentration 1 uM
[2] = 12 h, 10 µM, compound concentration 10 uM
[3] = 24 h, 1 µM, compound concentration 1 uM
[4] = 24 h, 10 µM, compound concentration 10 uM
[5] = 48 h, 1 µM, compound concentration 1 uM
[6] = 48 h, 10 µM, compound concentration 10 uM

SMILES: CC(=O)Nc1cccc2c1c(Sc1ccc(Cl)cc1)c(C)n2CC(=O)O [AZD1981]
- Population Apoptotic (%) [1]: 27% and 37%
- Population Fragmented Nuclei (%) [1]: 18% and 31%
- Population Healthy Nuclei (%) [1]: 61% and 47%
- Population Hoechst High Intensity Objects (%) [1]: 1% and 3%
- Population Mitochondria Different-Phenotype (%) [1]: 9% and 7%
- Population Mitotic Cells (%) [1]: 72% and 62%
- Population Normal (%) [1]: 98% and 96%
- Population Pyknosed Nuclei (%) [1]: 19% and 21%
- Population Tubulin-Different-Phenotype (%) [1]: 33% and 55%
- Total Cell Count [1]: 173 and 118
- Population Apoptotic (%) [2]: 40% and 33%
- Population Fragmented Nuclei (%) [2]: 16% and 35%
- Population Healthy Nuclei (%) [2]: 64% and 42%
- Population Hoechst High Intensity Objects (%) [2]: 3% and 4%
- Population Membrane Permeable-Phenotype (%) [2]: 2% and 8%
- Population Mitochondria Different-Phenotype (%) [2]: 3% and 0%
- Population Mitotic Cells (%) [2]: 60% and 66%
- Population Normal (%) [2]: 96% and 95%
- Population Pyknosed Nuclei (%) [2]: 19% and 22%
- Population Tubulin-Different-Phenotype (%) [2]: 24% and 35%
- Total Cell Count [2]: 133 and 112
- Population Apoptotic (%) [3]: 53% and 36%
- Population Fragmented Nuclei (%) [3]: 19% and 30%
- Population Healthy Nuclei (%) [3]: 63% and 53%
- Population Hoechst High Intensity Objects (%) [3]: 6% and 3%
- Population Membrane Permeable-Phenotype (%) [3]: 2% and 7%
- Population Mitochondria Different-Phenotype (%) [3]: 2% and 7%
- Population Mitotic Cells (%) [3]: 46% and 63%
- Population Normal (%) [3]: 93% and 96%
- Population Pyknosed Nuclei (%) [3]: 16% and 15%
- Population Tubulin-Different-Phenotype (%) [3]: 28% and 53%
- Total Cell Count [3]: 168 and 128
- Population Apoptotic (%) [4]: 41% and 55%
- Population Fragmented Nuclei (%) [4]: 13% and 36%
- Population Healthy Nuclei (%) [4]: 68% and 43%
- Population Hoechst High Intensity Objects (%) [4]: 4% and 6%
- Population Mitochondria Different-Phenotype (%) [4]: 5% and 0%
- Population Mitotic Cells (%) [4]: 58% and 45%
- Population Normal (%) [4]: 95% and 93%
- Population Pyknosed Nuclei (%) [4]: 18% and 20%
- Population Tubulin-Different-Phenotype (%) [4]: 17% and 40%
- Total Cell Count [4]: 135 and 104
- Population Apoptotic (%) [5]: 54% and 57%
- Population Fragmented Nuclei (%) [5]: 23% and 34%
- Population Healthy Nuclei (%) [5]: 61% and 54%
- Population Hoechst High Intensity Objects (%) [5]: 6% and 3%
- Population Membrane Permeable-Phenotype (%) [5]: 1% and 8%
- Population Mitochondria Different-Phenotype (%) [5]: 6% and 2%
- Population Mitotic Cells (%) [5]: 45% and 42%
- Population Normal (%) [5]: 93% and 96%
- Population Pyknosed Nuclei (%) [5]: 15% and 11%
- Population Tubulin-Different-Phenotype (%) [5]: 33% and 52%
- Total Cell Count [5]: 171 and 129
- Population Apoptotic (%) [6]: 64% and 40%
- Population Fragmented Nuclei (%) [6]: 21% and 43%
- Population Healthy Nuclei (%) [6]: 64% and 42%
- Population Hoechst High Intensity Objects (%) [6]: 4%
- Population Membrane Permeable-Phenotype (%) [6]: 0% and 11%
- Population Mitochondria Different-Phenotype (%) [6]: 2% and 0%
- Population Mitotic Cells (%) [6]: 35% and 60%
- Population Normal (%) [6]: 95%
- Population Pyknosed Nuclei (%) [6]: 13% and 15%
- Population Tubulin-Different-Phenotype (%) [6]: 25% and 54%
- Total Cell Count [6]: 134 and 105

SMILES: CCOc1c2c(c(OCC)c3ncccc13)CN(c1ccc(CS(=O)(=O)NC(=O)Cc3ccccc3OC)cc1C)C2=O
- Population Apoptotic (%) [1]: 44% and 38%
- Population Fragmented Nuclei (%) [1]: 15% and 37%
- Population Healthy Nuclei (%) [1]: 68% and 42%
- Population Hoechst High Intensity Objects (%) [1]: 0% and 4%
- Population Membrane Permeable-Phenotype (%) [1]: 1% and 8%
- Population Mitochondria Different-Phenotype (%) [1]: 3% and 2%
- Population Mitotic Cells (%) [1]: 55% and 61%
- Population Normal (%) [1]: 99% and 95%
- Population Pyknosed Nuclei (%) [1]: 15% and 19%
- Population Tubulin-Different-Phenotype (%) [1]: 23% and 62%
- Total Cell Count [1]: 120 and 111
- Population Apoptotic (%) [2]: 35% and 21%
- Population Fragmented Nuclei (%) [2]: 15% and 19%
- Population Healthy Nuclei (%) [2]: 63% and 50%
- Population Hoechst High Intensity Objects (%) [2]: 1% and 3%
- Population Membrane Permeable-Phenotype (%) [2]: 1% and 7%
- Population Mitochondria Different-Phenotype (%) [2]: 6% and 8%
- Population Mitotic Cells (%) [2]: 64% and 78%
- Population Normal (%) [2]: 98% and 96%
- Population Pyknosed Nuclei (%) [2]: 21% and 29%
- Population Tubulin-Different-Phenotype (%) [2]: 27% and 54%
- Total Cell Count [2]: 161 and 146
- Population Apoptotic (%) [3]: 56% and 46%
- Population Fragmented Nuclei (%) [3]: 13% and 37%
- Population Healthy Nuclei (%) [3]: 67% and 32%
- Population Hoechst High Intensity Objects (%) [3]: 3% and 2%
- Population Mitochondria Different-Phenotype (%) [3]: 3%
- Population Mitotic Cells (%) [3]: 43% and 53%
- Population Normal (%) [3]: 96% and 97%
- Population Pyknosed Nuclei (%) [3]: 18% and 29%
- Population Tubulin-Different-Phenotype (%) [3]: 23% and 69%
- Total Cell Count [3]: 127 and 104
- Population Apoptotic (%) [4]: 42%
- Population Fragmented Nuclei (%) [4]: 17% and 25%
- Population Healthy Nuclei (%) [4]: 66% and 49%
- Population Hoechst High Intensity Objects (%) [4]: 3% and 4%
- Population Membrane Permeable-Phenotype (%) [4]: 1% and 5%
- Population Mitochondria Different-Phenotype (%) [4]: 2%
- Population Mitotic Cells (%) [4]: 57%
- Population Normal (%) [4]: 96% and 95%
- Population Pyknosed Nuclei (%) [4]: 15% and 25%
- Population Tubulin-Different-Phenotype (%) [4]: 19% and 50%
- Total Cell Count [4]: 171 and 142
- Population Apoptotic (%) [5]: 57% and 66%
- Population Fragmented Nuclei (%) [5]: 18% and 47%
- Population Healthy Nuclei (%) [5]: 66% and 40%
- Population Hoechst High Intensity Objects (%) [5]: 3% and 5%
- Population Membrane Permeable-Phenotype (%) [5]: 1% and 5%
- Population Mitochondria Different-Phenotype (%) [5]: 3% and 7%
- Population Mitotic Cells (%) [5]: 42% and 33%
- Population Normal (%) [5]: 96% and 94%
- Population Pyknosed Nuclei (%) [5]: 15% and 12%
- Population Tubulin-Different-Phenotype (%) [5]: 26% and 72%
- Total Cell Count [5]: 128 and 105
- Population Apoptotic (%) [6]: 71% and 29%
- Population Fragmented Nuclei (%) [6]: 16% and 34%
- Population Healthy Nuclei (%) [6]: 63% and 45%
- Population Hoechst High Intensity Objects (%) [6]: 7% and 9%
- Population Membrane Permeable-Phenotype (%) [6]: 1% and 7%
- Population Mitochondria Different-Phenotype (%) [6]: 2% and 5%
- Population Mitotic Cells (%) [6]: 28% and 70%
- Population Normal (%) [6]: 92% and 90%
- Population Pyknosed Nuclei (%) [6]: 20%
- Population Tubulin-Different-Phenotype (%) [6]: 20% and 51%
- Total Cell Count [6]: 171 and 131

SMILES: CCCN1CCC[C@@H]2Cc3n[nH]cc3C[C@H]21.Cl [QUINPIROLE HYDROCHLORIDE]
- Population Apoptotic (%) [1]: 45% and 52%
- Population Fragmented Nuclei (%) [1]: 14% and 22%
- Population Healthy Nuclei (%) [1]: 65% and 60%
- Population Hoechst High Intensity Objects (%) [1]: 2% and 6%
- Population Membrane Permeable-Phenotype (%) [1]: 0% and 7%
- Population Mitochondria Different-Phenotype (%) [1]: 3% and 6%
- Population Mitotic Cells (%) [1]: 54% and 47%
- Population Normal (%) [1]: 97% and 93%
- Population Pyknosed Nuclei (%) [1]: 20% and 17%
- Population Tubulin-Different-Phenotype (%) [1]: 17% and 50%
- Total Cell Count [1]: 156 and 139
- Population Apoptotic (%) [2]: 58% and 45%
- Population Fragmented Nuclei (%) [2]: 16% and 23%
- Population Healthy Nuclei (%) [2]: 68% and 59%
- Population Hoechst High Intensity Objects (%) [2]: 4% and 2%
- Population Membrane Permeable-Phenotype (%) [2]: 1% and 10%
- Population Mitochondria Different-Phenotype (%) [2]: 6%
- Population Mitotic Cells (%) [2]: 41% and 54%
- Population Normal (%) [2]: 95% and 97%
- Population Pyknosed Nuclei (%) [2]: 15% and 17%
- Population Tubulin-Different-Phenotype (%) [2]: 33% and 55%
- Total Cell Count [2]: 115 and 184
- Population Apoptotic (%) [3]: 52% and 34%
- Population Fragmented Nuclei (%) [3]: 21% and 28%
- Population Healthy Nuclei (%) [3]: 64% and 53%
- Population Hoechst High Intensity Objects (%) [3]: 1% and 2%
- Population Membrane Permeable-Phenotype (%) [3]: 0% and 1%
- Population Mitochondria Different-Phenotype (%) [3]: 2% and 7%
- Population Mitotic Cells (%) [3]: 47% and 65%
- Population Normal (%) [3]: 98%
- Population Pyknosed Nuclei (%) [3]: 13% and 17%
- Total Cell Count [3]: 172 and 150
- Population Apoptotic (%) [4]: 75% and 55%
- Population Fragmented Nuclei (%) [4]: 22% and 38%
- Population Healthy Nuclei (%) [4]: 67% and 51%
- Population Hoechst High Intensity Objects (%) [4]: 2% and 1%
- Population Membrane Permeable-Phenotype (%) [4]: 0% and 7%
- Population Mitochondria Different-Phenotype (%) [4]: 7% and 3%
- Population Mitotic Cells (%) [4]: 25% and 45%
- Population Normal (%) [4]: 97% and 98%
- Population Pyknosed Nuclei (%) [4]: 10% and 9%
- Population Tubulin-Different-Phenotype (%) [4]: 32% and 39%
- Total Cell Count [4]: 119 and 209
- Population Apoptotic (%) [5]: 68% and 38%
- Population Fragmented Nuclei (%) [5]: 23% and 37%
- Population Healthy Nuclei (%) [5]: 62% and 53%
- Population Hoechst High Intensity Objects (%) [5]: 3% and 1%
- Population Membrane Permeable-Phenotype (%) [5]: 0% and 8%
- Population Mitochondria Different-Phenotype (%) [5]: 3% and 4%
- Population Mitotic Cells (%) [5]: 32% and 61%
- Population Normal (%) [5]: 96% and 98%
- Population Pyknosed Nuclei (%) [5]: 14% and 8%
- Population Tubulin-Different-Phenotype (%) [5]: 21% and 42%
- Total Cell Count [5]: 175 and 157
- Population Apoptotic (%) [6]: 53% and 46%
- Population Fragmented Nuclei (%) [6]: 23% and 43%
- Population Healthy Nuclei (%) [6]: 65% and 48%
- Population Hoechst High Intensity Objects (%) [6]: 1% and 3%
- Population Membrane Permeable-Phenotype (%) [6]: 2%
- Population Mitochondria Different-Phenotype (%) [6]: 6% and 4%
- Population Mitotic Cells (%) [6]: 46% and 53%
- Population Normal (%) [6]: 98% and 96%
- Population Pyknosed Nuclei (%) [6]: 11% and 8%
- Population Tubulin-Different-Phenotype (%) [6]: 31% and 48%
- Total Cell Count [6]: 119 and 192
